Screens deposited in PubChem by several laboratories.
Apaf1 inhib: inhibitors of human Apaf-1 apoptosome; inhibition, % at 20 µM; reconstituted apoptosome caspase-3 activity, DEVD-Rh110 fluorescence; actives 0.71% (n = 330,000); O14727; active = inhibition of at least 40% at 20 µM;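 also: plate controls were DMSO wells for no effect and DEVD-CHO caspase inhibitor wells for full effect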
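System – cell-free apoptosome with Apaf-1, procaspase-3 and caspase-9 · Buffer or medium – pH 7.5 Hepes buffer with CHAPS, BSA, DTT · Also added – cytochrome c with DEVD-Rh110 · Times – 30 min compound preincubation, 50 min activation, room temperature · Technique – Rh110 fluorescence intensity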
UBC9 SUMO inh: SUMOylation inhibition. actives 0.36% (n = 290,000). P63279. inhibition, % at 35 µM. HTRF SUMOylation assay, SAE1/SAE2 + UBC9, in vitro; in the data active = inhibition above about 50%, passing the limit was not always enough
TDP2 absorb: blocks human TDP2 phosphodiesterase activity. actives 0.34% (n = 370,000). recombinant TDP2, T5PNP hydrolysis, p-nitrophenol absorbance 415 nm. O95551. inhibition, % at 12.8 µM;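 active = inhibition above the mean of all tested compounds plus 3 SD, set per campaign, cut at about 25% in these data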;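 also: 0% = DMSO with enzyme and 100% = buffer with substrate but no TDP2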
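Test system: human TDP2 enzyme; Input: 120 nM TDP2 per well; Buffer or medium: Mg2+-containing Tris-HCl buffer, pH 7.5; Reagent: 5 mM T5PNP; Dosing: 12.8 µM single point, 1% DMSO; Incubation: reaction 2 h, 37 °C; Detection: p-Nitrophenol epi absorbance; Read-out: % inhibition relative to enzyme-containing and enzyme-free wells; Replicates: single well per compound.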
PAD4 inh: blocks human protein arginine deiminase 4. actives 0.41% (n = 330,000). recombinant PAD4, RCA probe fluorescence polarization. Q9UM07. inhibition, % at 6.36 µM;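 active = percent inhibition above a cutoff equal to the mean of all tested compounds plus 3 SD, cut at about 15% in these data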;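 also: 0% = PAD4 with RCA probe and DMSO and 100% = probe without PAD4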
Target sequence (Q9UM07 whole entry, looked up): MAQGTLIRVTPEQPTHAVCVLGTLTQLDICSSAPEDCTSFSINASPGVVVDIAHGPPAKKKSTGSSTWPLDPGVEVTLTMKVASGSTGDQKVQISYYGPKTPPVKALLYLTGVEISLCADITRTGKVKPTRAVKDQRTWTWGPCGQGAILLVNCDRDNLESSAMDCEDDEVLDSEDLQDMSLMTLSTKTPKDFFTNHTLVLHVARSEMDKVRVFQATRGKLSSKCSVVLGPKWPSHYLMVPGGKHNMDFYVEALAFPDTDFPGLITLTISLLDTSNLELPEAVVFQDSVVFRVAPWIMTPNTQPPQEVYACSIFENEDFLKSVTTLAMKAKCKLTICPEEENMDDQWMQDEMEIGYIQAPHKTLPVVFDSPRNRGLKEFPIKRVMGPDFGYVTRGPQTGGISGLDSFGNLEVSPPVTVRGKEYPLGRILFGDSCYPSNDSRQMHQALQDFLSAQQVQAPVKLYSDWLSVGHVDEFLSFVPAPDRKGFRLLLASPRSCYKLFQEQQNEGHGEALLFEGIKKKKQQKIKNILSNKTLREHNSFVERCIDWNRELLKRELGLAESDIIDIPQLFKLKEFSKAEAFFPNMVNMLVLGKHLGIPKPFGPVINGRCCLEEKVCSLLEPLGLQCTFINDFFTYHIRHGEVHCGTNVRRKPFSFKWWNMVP
GASC-1 inh: blocks human GASC-1 demethylase activity | GST-JMJD2C(1-420) H3K9me3 demethylation, DELFIA europium | AID 2099 | Q9H3R0 | actives 0.069% (n = 330,000) | inhibition, % at 2.35 µM;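 active = more than half of a compound's replicate wells show inhibition beyond 50%, single wells judged on their own value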;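 also: signal counts dimethyl H3K9 product captured on neutravidin plate; 0% = median of DMSO wells and 100% = 0.3 times that DMSO median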
GSTO1 counter: blocks human GSTO1 in RBBP9 counter-screen; P78417; recombinant GSTO1, activity-based probe fluorescence polarization; inhibition, % at 5.96 µM; actives 1.1% (n = 300,000);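 active = inhibition above the campaign mean inhibition plus 3 SD, cut at about 35% in these data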;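 also: 0% = GSTO1-1 with DMSO and 100% = wells lacking GSTO1-1 enzyme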
The depositor's hits bear a star; ? = inconclusive; nt = not tested or not shown; ! = not active in a repeat. In the library only some 1.6% were active in any assay of this set; here they are far more common.

SMILES	Apaf1 inhib	UBC9 SUMO inh	TDP2 absorb	PAD4 inh	GASC-1 inh	GSTO1 counter
CC1CCN(Cc2c(C(=O)N/N=C/c3ccccc3O)nnn2-c2nonc2N)CC1	4.0	54.4*	1.4	2.4	?	0.8
CCOc1ccc(NC(=O)CN(C)CC(=O)Nc2cc(Cl)ccc2C#N)cc1OCC	6.3	10.2	-10.8	1.0	59.8*	9.6
c1ccc(-c2nccc(-c3ccco3)n2)nc1	-5.2	11.5	-6.0	-4.6	-8.6	3.1
CC(=O)[C@@H]1[C@@H]2C(=O)N(c3ccc(F)c(Cl)c3)C(=O)[C@@H]2C2c3ccccc3C=CN21 (stereo partly drawn)	71.9*	35.1	6.2	-18.4	-0.8	10.2
COC(=O)c1ccc(N2NC(=O)/C(=C/c3cc(OC)c(OC)c(OC)c3)C2=O)cc1	-1.2	-7.4	-5.3	-6.8	-19.9	23.1
CCN(CCC(=O)Nc1cc([N+](=O)[O-])ccc1OC)Cc1ccccc1	16.7	69.4*	-6.8	-0.6	-3.0	13.9
C=CCN1C(=O)[C@@H](CC(=O)NCCC(C)C)[C@]2(C(=O)OCC)CCCCC/C=C/12	nt	nt	-3.2	nt	nt	nt
Oc1ccc(Cl)cc1C1=Nc2ccccc2N=C(c2ccco2)C1	2.9	3.3	-2.4	-0.6	-8.8	14.6
C=CCN(CC#CC1=CCCCC1)Cc1ccc(OC)cc1OC	nt	nt	-4.6	nt	nt	nt
CC(=O)[C@H]1[C@H](c2cccc(Cl)c2)C(C#N)(C#N)[C@@H]2c3ccccc3C=CN21	55.9*	-5.2	nt	-26.3	4.2	-9.6
C=CCN1C(=O)[C@@H](CC(=O)N2CCCCC2)[C@]2(C(=O)OCC)CCCCC/C=C/12	nt	nt	0.2	nt	nt	nt
N#Cc1c(N)nc2c3c(sc(=N)c2c1N)NC(=O)CC3c1c(F)cccc1Cl (stereo not drawn)	21.5	-41.3	-4.1	2.3	-2.7	34.9*
CC(=O)[C@H]1[C@@H]2C(=O)N(c3cccc(Cl)c3)C(=O)[C@@H]2[C@H]2c3ccccc3C=CN21	73.0*	29.1	15.6	-8.4	1.1	9.4
CCN1CCN(Cc2ccc(NC(=O)c3ccc(C)c(NC(=O)C4=NN(c5ccccc5)C(=O)C4)c3)cc2C(F)(F)F)CC1	24.1	-0.9	11.5	-7.3	12.2	-7.7
COc1ccc(C(=O)Nc2ccc(C(=O)NCCc3ccc(OC)c(OC)c3)cc2)cc1	-9.2	60.0*	-5.6	2.8	-2.1	1.9
CCn1c(C)nc2cc(C(=O)N/N=C/c3ccc(O)c(O)c3O)ccc21	nt	68.2*	-9.5	nt	-30.2	nt
CCc1nn(CC(=O)NC(C)CCc2ccccc2)c(=O)c2cc3cc(F)ccc3n12 (stereo not drawn)	9.1	51.0*	-0.6	-0.5	4.2	-0.3
COC(=O)C1=C(C)N(Cc2ccccc2)C(=NCc2cccc(Cl)c2)N[C@H]1c1cccc(F)c1	67.4*	nt	nt	-6.2	14.1	nt
COC(=O)C1CN(Cc2ccc(Cl)cc2)CCS(=O)(=O)N1Cc1cn(Cc2ccc(Cl)cc2)nn1 (stereo not drawn)	nt	nt	-11.4	nt	nt	nt
C/C(CC(=O)N1CCN(C=O)CC1)=N\NC(=O)c1cc2ccccc2cc1O	24.8	65.1*	-5.7	-9.5	9.4	29.5
[O-]/C(=C(\C(=S)Nc1cccc2ccccc12)[n+]1ccccc1)c1cccs1	29.7	48.9	0.5	11.2	-0.5	36.6*
Cc1cc(C(=O)Nc2ccc(Cl)cc2)c(C)n1-c1ccccc1	4.2	87.5*	6.4	0.7	1.5	7.0
Fc1cccc(Cl)c1CNc1ccc(N2CCCC2)cc1	47.8*	9.8	6.5	3.8	-7.0	36.6*
O=C(Cc1cc(=O)[nH][nH]1)N/N=C/C=C/c1ccccc1	48.5*!	-23.6	1.9	-3.0	10.3	35.7*!
CC(=O)[C@@H]1[C@@H]2C(=O)N(C3CCCCC3)C(=O)[C@@H]2C2c3ccccc3C=CN21 (stereo partly drawn)	84.1*	13.0	nt	-9.3	-1.0	21.9
SMILES	Apaf1 inhib	UBC9 SUMO inh	TDP2 absorb	PAD4 inh	GASC-1 inh	GSTO1 counter
CC(=O)c1cc2c(O)c(O)ccc2o1	5.0	-16.9	-14.0	-1.8	42.4	37.0*
COC/C=C/C1=CC2=CC(=O)C(C)(OC(=O)c3cccs3)C(=O)C2=CO1 (stereo not drawn)	-1.9	nt	nt	6.3	2.5	9.6
C=CCn1c(SCC(=O)OC(C)C)nnc1-c1ccc(C)cc1	nt	nt	3.6	nt	nt	nt
S=c1[nH]c2ncccc2o1	-6.7	7.7	-22.7	0.2	3.1	4.1
CCOC(=O)Cn1c(COc2ccccc2OC)[n+](C)c2ccccc21	-7.3	nt	-1.5	-2.2	3.7	4.6
NC(=O)c1csc(-c2ccncc2)n1	7.6	14.0	1.4	0.9	2.5	6.9
C#CCNC(=O)C[C@@H]1C(=O)N(CC=C)/C2=C/CCCCC[C@]21C(=O)OCC	nt	nt	1.4	nt	nt	nt
CN(C)[C@@H]1C(=O)C(C(=O)NCN2CCCC2)=C(O)[C@@]2(O)C(=O)C3=C(O)c4c(O)cccc4[C@@](C)(O)C3CC12 (stereo partly drawn)	nt	76.7*	nt	nt	?	nt
Cn1cnnc1SCC(=O)Nc1sc2c(c1C(N)=O)CCC2	-10.0	35.9	5.8	-3.6	2.3	35.9*
O=C(CCc1ccccc1)N[C@H]1[C@H](O)CCC[C@@]12C(=O)N(Cc1ccccc1)c1ccc(-c3ccccc3)cc12	nt	nt	0.0	nt	nt	nt
CN(C)C=Nc1ccc2nn(-c3ccccc3)nc2c1	36.9	59.6*	-7.4	-5.6	10.4	9.3
COC(=O)[C@]12C[C@H](CC(=O)NCCc3ccccc3OC)C(=O)N(Cc3ccco3)C1=C[C@H](C(C)(C)C)O[C@@H]2C	nt	nt	-1.4	nt	nt	nt
O=C1CCC(C(=O)OCC(=O)N2N=C3/C(=C/c4ccccc4)CCCC3C2c2ccccc2)N1 (stereo not drawn)	43.5*	10.2	6.4	-0.1	-0.5	-24.6
CCOC(=O)C(C)(C)N(Cc1ccc(Cl)cc1)S(=O)(=O)c1ccc(Cl)c([N+](=O)[O-])c1	8.7	-11.7	nt	1.1	9.2	65.3*
O=C(CSc1nncc(=O)[nH]1)Nc1cccc([N+](=O)[O-])c1	10.5	11.4	17.5	3.0	-6.2	35.3*
CCc1ccc(C(=O)CSc2nc3cc(S(=O)(=O)N4CCOCC4)ccc3n2CC)cc1	16.4	-25.0	-9.6	-0.3	3.8	35.7*
CC(COc1cccc(Cl)c1)CN1CCC(C(O)(c2ccccc2)c2ccccc2)CC1 (stereo not drawn)	nt	nt	-1.8	nt	nt	nt
COc1ccc(C2CCC3(CCC(=O)N3CCO)CC2)cc1 (stereo not drawn)	nt	nt	8.4	nt	nt	nt
CC1=C2NC(N)=[N+](CC3CC3)C(Cc3ccccc3)[C@@H]2n2c(=O)n(-c3ccccc3)c(=O)n2C1 (stereo partly drawn)	nt	nt	4.9	nt	nt	nt
Cc1ccc(Cn2cc(CN(C3CC3)S(=O)(=O)c3ccccc3Br)nn2)cc1	nt	nt	-8.1	nt	nt	nt
CC(C)(C)N(Cc1cn(Cc2ccccc2)nn1)S(=O)(=O)c1ccc(N2CCCC2)cc1Br	nt	nt	-4.5	nt	nt	nt
O=S(=O)(c1ccc(Cl)s1)N1CCC(c2cn3ccccc3n2)CC1	nt	nt	10.2	nt	nt	nt
COC(=O)[C@]12C[C@H](CC(=O)NCc3cccs3)C(=O)N(Cc3ccco3)C1=C[C@H](C(C)(C)C)O[C@@H]2C	nt	nt	-8.3	nt	nt	nt
Oc1c(/C=N/Nc2cccc3cccnc23)ccc2ccccc12	29.7	66.4*	7.3	-2.0	-12.8	3.0
